This is an account of results in ChEMBL document CHEMBL1131092, “Prodrugs of anthracyclines for use in antibody-directed enzyme prodrug therapy” (J Med Chem, 1998).

The test system of data set [1] is L1210. Kind of data set: Inhibitory activity was measured against murine L1210 leukemia cells. Particulars: Mus musculus. Type of data set: functional, cell-based. The essentials:
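Exponentially growing L1210 cells in RPMI were exposed to a range of concentrations for 72 h (37 °C, 5% CO2), with quadruplicate wells and medium-only controls. MTT (2.5 mg/mL in PBS) was added at 65 h, and formazan was dissolved in DMSO after 7 more h. IC50 is 50% growth inhibition versus untreated control; replicate CV <15%.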

The nature of data set [2]: Half life period at 200 ug/mL concentration of prodrug in the presence of 0.1 ug/mL Beta-glucuronidase (Escherichia coli) in phosphate buffer. Particulars: in vitro.
Data set [3] deals with Escherichia coli. Kind of data set: Half life period at 200 ug/mL concentration of prodrug in the presence of 1 ug/mL Beta-glucuronidase (Escherichia coli) in phosphate buffer. The following applies: in vitro.

`COc1cccc2c1C(=O)c1c(O)c3c(c(O)c1C2=O)C[C@@](O)(C(=O)CO)C[C@@H]3O[C@H]1C[C@@H](NC(=O)OCc2cc([N+](=O)[O-])ccc2O[C@@H]2O[C@@H](C(=O)O)[C@@H](O)[C@H](O)[C@@H]2O)[C@H](O)[C@H](C)O1`: the IC50 (as a rule, the midpoint of a concentration-inhibition curve) in data set [1] was 16.6 µM. Moreover, the T1/2 in data set [2] is reported as 216 min.
For `COc1cccc2c1C(=O)c1c(O)c3c(c(O)c1C2=O)C[C@@](O)(C(=O)CO)C[C@@H]3O[C@H]1C[C@@H](NC(=O)OCc2cc(F)ccc2O[C@@H]2O[C@@H](C(=O)O)[C@@H](O)[C@H](O)[C@@H]2O)[C@H](O)[C@H](C)O1` the same measures were 31 µM and 30 min.
For `COc1cccc2c1C(=O)c1c(O)c3c(c(O)c1C2=O)C[C@@](O)(C(=O)CO)C[C@@H]3O[C@H]1C[C@@H](NC(=O)OCc2ccc(O[C@@H]3O[C@@H](C(=O)O)[C@@H](O)[C@H](O)[C@@H]3O)c([N+](=O)[O-])c2)[C@H](O)[C@H](C)O1` the same measures were 2.21 µM and 37 min.
In turn, `COc1cccc2c1C(=O)c1c(O)c3c(c(O)c1C2=O)C[C@@](O)(C(=O)CO)C[C@@H]3O[C@H]1C[C@@H](NC(=O)OCc2ccc(O[C@@H]3O[C@@H](C(=O)O)[C@@H](O)[C@H](O)[C@@H]3O)c(Cl)c2)[C@H](O)[C@H](C)O1` gave a half-maximal inhibitory concentration (IC50) in data set [1] of 17 µM. For the same compound, in data set [2], the T1/2 is given as 55 min.
As to `COc1cccc2c1C(=O)c1c(O)c3c(c(O)c1C2=O)C[C@@](O)(C(=O)CO)C[C@@H]3O[C@H]1C[C@@H](NC(=O)OCc2cc(Cl)ccc2O[C@@H]2O[C@@H](C(=O)O)[C@@H](O)[C@H](O)[C@@H]2O)[C@H](O)[C@H](C)O1`, half-maximal inhibition in data set [1] (IC50) required 16.6 µM. For the same compound, the T1/2 in data set [2] is given as greater than 240 min; in data set [3], 30 min.
Compound `COc1cccc2c1C(=O)c1c(O)c3c(c(O)c1C2=O)C[C@@](O)(C(C)=O)C[C@@H]3O[C@H]1C[C@@H](NC(=O)OCc2ccc(O[C@@H]3O[C@@H](C(=O)O)[C@@H](O)[C@H](O)[C@@H]3O)cc2)[C@H](O)[C@H](C)O1` registered a half-inhibitory concentration (IC50) in data set [1] greater than 10 µM.
As for `COC(=O)[C@@H]1O[C@@H](Oc2ccccc2COC(=O)N[C@@H]2C[C@H](O[C@H]3C[C@](O)(C(C)=O)Cc4c(O)c5c(c(O)c43)C(=O)c3c(OC)cccc3C5=O)O[C@@H](C)[C@H]2O)[C@@H](OC(C)=O)[C@@H](OC(C)=O)[C@@H]1OC(C)=O`, half-maximal inhibition in data set [1] (IC50) required 5.5 µM.
For the compound `COc1cccc2c1C(=O)c1c(O)c3c(c(O)c1C2=O)C[C@@](O)(C(=O)CO)C[C@@H]3O[C@H]1C[C@@H](NC(=O)OCc2ccc(O[C@@H]3O[C@@H](C(=O)O)[C@@H](O)[C@H](O)[C@@H]3O)c(F)c2)[C@H](O)[C@H](C)O1`, the IC50 in data set [1] amounted to 8.8 µM. Besides, in data set [2], the T1/2 came to 26 min.
`COc1cccc2c1C(=O)c1c(O)c3c(c(O)c1C2=O)C[C@@](O)(C(C)=O)C[C@@H]3O[C@H]1C[C@H](N)[C@H](O)[C@H](C)O1` [DAUNORUBICIN] yielded a half-maximal inhibitory concentration (IC50) in data set [1] of 0.03 µM.
